Measurements taken from article PMC2652733 (Bioconjugate chemistry, 2009).

Experiments:
RIF tumors = experiment: In vivo photosensitizing; set-up: species or system C3H mice
RIF tumor cells = experiment: In vitro photosensitizing efficacy; assay type: cell-based; conditions: for in vitro photosensitizing ability: lower light and drug doses, RIF cells; for in vitro photosensitizing ability (comparative): 24 h post-incubation, light dose 6.0 J/cm^2, drug concentration 1.0 μM and higher, 700 nm
Method in brief: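 RIF cells were grown in α-MEM with 10% FCS and plated at 5 × 10³ cells/well overnight. Test compound was added at varied concentrations for 24 h at 37°C in the dark, then replaced with drug-free medium. Cells were irradiated with a 700 nm dye laser (3.2 mW/cm², 0-6 J/cm²) and kept 48 h in the dark. MTT was added for 4 h, followed by DMSO and a 560 nm read. Survival was expressed as % of the drug-no-light control, with 4 replicate wells.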

[1] = Biodistribution of 124I-labeled compounds; assay type: in vivo, C3H mice bearing RIF tumors
Method in brief: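 RIF cells (3 × 10⁵ in 30 μl complete α-MEM) were implanted s.c. in the axilla of C3H mice and grown to 4-5 mm diameter (~5 days). The 124I-labelled test compound, in saline with 10% ethanol, was given via tail vein at 50-200 μCi. Thyroid uptake was not blocked. 3-4 mice per time point were killed at 24-96 h. Organs, blood and tail were weighed and gamma-counted, giving %ID/g.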

[2] = dose 2μmol/kg, 705 nm, 135 J/cm^2, 75 mW/cm^2
[3] = 24h PI, C3H mice bearing RIF tumors, i.v. 50-200 uCi

CCCCCCN1C(=O)C2=C(C)c3cc4[nH]c(cc5nc(cc6[nH]c(c(c2n3)C1=O)[C@@H](CCC(=O)OC)[C@@H]6C)C(C)=C5C(C)OCc1cccc(I)c1)c(C)c4CC (stereo partly shown) [compound 4, 3-{1’- (3-iodobenzyloxy)ethyl}purpurin-18-N-hexylimide methyl ester]
toxicity after PDT treatment (RIF tumors; [2]): toxic and all mice died within 24 h PDT treatment | in vitro photosensitizing ability (RIF tumor cells): ineffective

CCCCCCOC(C)C1=C(C)c2cc3[nH]c(c4c5nc(cc6[nH]c(cc1n2)c(C)c6CC)C(C)=C5C(=O)N(Cc1cccc(I)c1)C4=O)[C@@H](CCC(=O)OC)[C@@H]3C (stereo partly shown) [compound 5, 3-{1’- (Hexyloxy)ethyl}purpurin-18-N-(3-iodo)benzylimide methyl ester]
in vivo PDT activity (RIF tumors; [2]): did not show any significant activity | in vivo PDT activity (RIF tumors; doses 2.5 and 3.0 μmol/kg, 705 nm, 135 J/cm^2, 75 mW/cm^2): quite effective | in vitro photosensitizing ability (comparative) (RIF tumor cells): more effective than the structural isomer 4 | in vitro photosensitizing ability (RIF tumor cells): ineffective

^124I- labeled analog of 3-{1’- (3-iodobenzyloxy)ethyl}purpurin-18-N-hexylimide methyl ester [compound 8]
liver uptake in comparison of the 124I-analog of pyropheophorbide 1 [1, 3]: 32 fold | spleen uptake in comparison of the 124I-analog of pyropheophorbide 1 [1, 3]: 85 fold

CCc1c(C)c2cc3nc(cc4[nH]c(c5c6nc(cc1[nH]2)C(C)=C6C(=O)C5)[C@@H](CCC(=O)OC)[C@@H]4C)C(C)=C3C(C)OCc1cccc(I)c1 (stereo partly shown) [compound 1, 3-{1’- (3-iodobenzyloxy)ethyl}pyropheophorbide-a methyl ester]
mice tumor free on day 60 (RIF tumors; dose 1.5 μmol/kg i.v., 665 nm, 135 J/cm^2, 75 mW/cm^2 at 24 h post injection, 5 mice/group): 4/5

CCc1c(C)c2cc3nc(cc4[nH]c(c5c6nc(cc1[nH]2)C(C)=C6C(=O)N(Cc1cccc(I)c1)C5=O)[C@@H](CCC(=O)OC)[C@@H]4C)C(C)=C3C(C)OC (stereo partly shown) [compound 10, 3-{1’- (methoxy)ethyl}purpurin-18-N-(3-iodo)benzylimide methyl ester]
in vivo PDT efficacy, fold less effective over the lead compound 1 (RIF tumors; 705 nm (10), 135 J/cm^2, 75 mW/cm^2, 24 h post-injection): at least 1.5 fold | in vivo PDT activity compared with hexyl ether analog 5 (RIF tumors; doses of 1.0 and 2.5 mmol/kg, 705 nm, 135 J/cm^2, 75 mW/cm^2, 24 h post-injection): enhanced activity | in vitro photosensitizing ability (comparative) (RIF tumor cells): enhanced efficacy over the isomers 4 and 5 | tumor uptake (abstract statement) ([1]; methyl ether analog versus purpurinimide 5): improved tumor uptake
